Results taken from ChEMBL document CHEMBL1138808, “Synthesis and anticancer activity of simplified indenoisoquinoline topoisomerase I inhibitors lacking substituents on the aromatic rings” (2004).
Active and inactive are the calls of the source. The rule behind the calls is not given here.

How the values were obtained:
[1] = Growth inhibitory activity against human CNSSF-539 cell line; type: functional
Method in brief: (§1)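 Growth inhibition in human cancer cell culture. GI50 is the concentration giving 50% growth inhibition. Compounds were tested at concentrations up to […].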

[2] = test system: Panel (Carcinoma cell lines); experiment: Mean graph mid point for growth inhibition of human cancer cell lines; type: functional; design: unit not given here
Method in brief: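 Mean graph midpoint of growth inhibition, taken across all human cancer cell lines successfully tested. Compounds were tested at concentrations up to […], and GI50 is the concentration giving 50% growth inhibition.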

[3] = target: T1, DNA topoisomerase 1 (Homo sapiens) (UniProt P11387); experiment: Induction of topoisomerase I mediated DNA cleavage; greater activity than parent compound 1
T1 sequence (whole entry): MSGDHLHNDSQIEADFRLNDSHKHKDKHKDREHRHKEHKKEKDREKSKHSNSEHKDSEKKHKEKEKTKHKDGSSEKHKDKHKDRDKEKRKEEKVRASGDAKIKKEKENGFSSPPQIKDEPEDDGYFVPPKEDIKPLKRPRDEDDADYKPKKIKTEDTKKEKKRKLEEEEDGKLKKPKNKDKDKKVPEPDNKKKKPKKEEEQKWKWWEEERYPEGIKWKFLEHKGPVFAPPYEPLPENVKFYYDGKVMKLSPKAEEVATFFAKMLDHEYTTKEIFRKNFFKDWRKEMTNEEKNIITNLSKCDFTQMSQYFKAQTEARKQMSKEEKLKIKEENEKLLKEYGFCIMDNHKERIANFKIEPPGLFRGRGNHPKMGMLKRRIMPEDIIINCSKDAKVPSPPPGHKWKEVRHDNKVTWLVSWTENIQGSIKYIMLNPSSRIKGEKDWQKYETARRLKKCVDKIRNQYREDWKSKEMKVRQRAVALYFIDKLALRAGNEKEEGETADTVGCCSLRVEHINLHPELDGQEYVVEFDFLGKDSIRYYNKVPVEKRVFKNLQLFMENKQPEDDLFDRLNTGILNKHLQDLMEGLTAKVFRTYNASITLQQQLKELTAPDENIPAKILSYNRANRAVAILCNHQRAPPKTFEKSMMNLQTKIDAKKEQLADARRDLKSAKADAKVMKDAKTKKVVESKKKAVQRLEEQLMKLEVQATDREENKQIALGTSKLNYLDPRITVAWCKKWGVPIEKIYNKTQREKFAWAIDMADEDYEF

[4] = test system: HOP-62; experiment: Growth inhibitory activity against human lung HOP-62 cell line; type: functional; method in brief: as §1
[5] = test system: SN12C; experiment: Growth inhibitory activity against human renal SN12C cell line; type: functional; method in brief: as §1
[6] = test system: HCT-116; experiment: Growth inhibitory activity against human colon HCT116 cell line; type: functional; method in brief: as §1
[7] = test system: OVCAR-3; experiment: Growth inhibitory activity against human ovarian OVCAR-3 cell line; type: functional; method in brief: as §1
[8] = test system: DU-145; experiment: Growth inhibitory activity against human prostate DU-145 cell line; type: functional; method in brief: as §1
[9] = test system: UACC-62; experiment: Growth inhibitory activity against human melanoma UACC-62 cell line; type: functional; method in brief: as §1
[10] = test system: MDA-MB-435; experiment: Growth inhibitory activity against human breast MDA-MB-435 cell line; type: functional; method in brief: as §1
[11] = target: T1, DNA topoisomerase 1 (Homo sapiens); experiment: Induction of topoisomerase I mediated DNA cleavage; Greater activity than parent compound 1
[12] = target: T1, DNA topoisomerase 1 (Homo sapiens); experiment: Induction of topoisomerase I mediated DNA cleavage; Activity similar to 1 uM camptothecin; weak activity
[13] = target: T1, DNA topoisomerase 1 (Homo sapiens); experiment: Induction of topoisomerase I mediated DNA cleavage; Activity similar to parent compound 1
[14] = target: T1, DNA topoisomerase 1 (Homo sapiens); experiment: Induction of topoisomerase I mediated DNA cleavage; weak activity
[15] = target: T1, DNA topoisomerase 1 (Homo sapiens); experiment: Induction of topoisomerase I mediated DNA cleavage; Activity similar to 1 uM camptothecin

SMILES	GI50 [1] [µM]	Mean graph mid point [2]	DNA cleavage [3]	GI50 [4] [µM]	GI50 [5] [µM]	GI50 [6] [µM]	GI50 [7] [µM]	GI50 [8] [µM]	GI50 [9] [µM]	GI50 [10] [µM]	DNA cleavage [11]	DNA cleavage [12]	DNA cleavage [13]	DNA cleavage [14]	DNA cleavage [15]
Cl.NCCCn1c2c(c3ccccc3c1=O)C(=O)c1ccccc1-2	0.25	0.32	greater activity than compound 1	0.2	0.16	0.18	1.38	0.22	0.26	0.78					
COc1cc2c3c(n(CCCNCCO)c(=O)c2cc1OC)-c1cc2c(cc1C3=O)OCO2.Cl	0.04	0.11			> 0.01		0.35	> 0.01			Greater activity than compound 1				
CCn1c2c(c3cc(OC)c(OC)cc3c1=O)C(=O)c1cc3c(cc1-2)OCO3	2	2.4		2.2	3.6	2.6	3	2.3	2.1	2.6		+/-			
CCCn1c2c(c3ccccc3c1=O)C(=O)c1cc3c(cc1-2)OCO3	> 100	66.1		> 100	> 100	30.2	20.9	> 100	> 100	> 100			Activity similar to parent compound 1		
Cl.Cl.O=C1c2ccccc2-c2c1c1ccccc1c(=O)n2CCCNCCCn1ccnc1	1.07	1		0.41	2	1.58	1.78	0.41	6.92	1.45			Activity similar to parent compound 1		
CN(C)CCCn1c2c(c3ccccc3c1=O)C(=O)c1ccccc1-2		1.86	greater activity than compound 1	1.74	0.91	0.58	1.7	1.32	0.51	2.82					
Cl.NCCn1c2c(c3ccccc3c1=O)C(=O)c1ccccc1-2	0.21	0.53	greater activity than compound 1	0.62	0.49	0.27	0.71	0.76	0.92	0.92					
O=C1c2ccccc2-c2c1c1ccccc1c(=O)n2CCN1CCNCC1	1.99	1.86		1.91	2.19	0.58	1.12	3.09	1.38	1.95				Weak activity	
O=C1c2ccccc2-c2c1c1ccccc1c(=O)n2CCCn1ccnc1	2.34	1.86													Activity similar to 1 uM camptothecin
O=C1c2ccccc2-c2c1c1ccccc1c(=O)n2CCCl	2.24											+/-			
N=C(N)NCCCn1c2c(c3ccccc3c1=O)C(=O)c1ccccc1-2.O=C(O)C(F)(F)F	0.37	9.77		0.69	0.23	22.4	18.2	7.59	11	25.7	Greater activity than compound 1				
Cl.NCCCn1c2c(c3ccccc3c1=O)C(=O)c1cc3c(cc1-2)OCO3	0.43	0.25		0.28	0.19	0.68	1.45	0.06	0.18	1.82				Weak activity	
O=C1c2ccccc2-c2c1c1ccccc1c(=O)n2CCO	12.2												Activity similar to parent compound 1		
O=C1c2ccccc2-c2c1c1ccccc1c(=O)n2CCN1CCOCC1	85.1	67.6		> 100	93.3	36.3	81.3	> 100	29.5	> 100	Greater activity than compound 1				
Cl.NCCCCn1c2c(c3ccccc3c1=O)C(=O)c1ccccc1-2	0.1	0.16	greater activity than compound 1	0.08	0.04	0.1	0.52	0.01	0.05	0.84					
O=C1c2ccccc2-c2c1c1ccccc1c(=O)n2CCNCCO	1.65	1.9		1.62	0.95	1.12	3.85	1.28	1.42	2.56				Weak activity	
COc1cc2c3c(n(CCCN)c(=O)c2cc1OC)-c1cc2c(cc1C3=O)OCO2.Cl	0.26	0.16	greater activity than compound 1												
COc1cc2c3c(n(CCN)c(=O)c2cc1OC)-c1cc2c(cc1C3=O)OCO2.Cl	1.3	0.34		0.58	0.36	0.068	0.86	0.4	0.14	1.04	Greater activity than compound 1				
CC[C@@]1(O)C(=O)OCc2c1cc1n(c2=O)Cc2cc3ccccc3nc2-1 [CAMPTOTHECIN]	0.01	0.04									Active				
O=C1c2cc3c(cc2-c2c1c1ccccc1c(=O)n2CCCBr)OCO3	0.37	9.77			0.23	22.4	18.2	7.59		25.7				Weak activity	
COc1cc2c3c(n(C)c(=O)c2cc1OC)-c1cc2c(cc1C3=O)OCO2	41	20		1.3	68	35		37	4.2	96			Activity similar to parent compound 1		
COc1cc2c(cc1OC)-c1c(c3ccccc3c(=O)n1CCCN)C2=O.Cl	2.93	0.62											Activity similar to parent compound 1		
COc1cc2c3c(n(CCCN(C)C)c(=O)c2cc1OC)-c1cc2c(cc1C3=O)OCO2	0.19	0.35		0.018	0.9	0.12	1.4	0.14	0.54	0.65	Greater activity than compound 1				
O=C1c2ccccc2-c2c1c1ccccc1c(=O)n2CCCO	52.5												Activity similar to parent compound 1		
CCn1c2c(c3ccccc3c1=O)C(=O)c1cc3c(cc1-2)OCO3	40.7	51.3	greater activity than compound 1	36.3	> 100	95.5	89.1	> 100	20	> 100					
